# Test results: publication PMC7115421 (European Journal of Medicinal Chemistry, 2009)
# Experiments:
# [1] = test system: MDA-MB231 breast cancer cell line; test: SRB cytotoxicity assay, MDA-MB231; assay type: cell-based; details: Homo sapiens
# Method in brief: (§1)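 Cells grown in RPMI 1640 with 10% FBS and 2 mM L-glutamine at 37 °C, 5% CO2. 5000–10,000 cells/well seeded 24 h before dosing. Seven concentrations from 2–10-fold serial dilutions; medium with matched DMSO as control. After 48 h: TCA fixation (60 min, 4 °C), 0.4% SRB, Tris solubilisation, absorbance 515–564 nm. Growth = (Ti−Tz)/(C−Tz)×100. GI50 from variable-slope sigmoidal fit; triplicates, ≥3 experiments.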
# [2] = test system: MCF7 breast cancer cell line; test: SRB cytotoxicity assay, MCF7; assay type: cell-based, human
# Method in brief: as §1
# [3] = test system: 184B5 immortalized breast cell line; test: SRB cytotoxicity assay, 184B5 non-cancer cells; assay type: cell-based, human; details: for killing of 184B5 non-cancer cells (in words): combined with constant amount of Akt inhibitors 7–10 (0.04, 0.4, 3.5, 0.5 μM)
# [4] = test system: MDA-MB468, MDA-MB231 and MCF7 breast cancer cell lines; test: SRB cytotoxicity assay, three breast cancer cell lines together; assay type: cell-based, human; details: for sensitization of cell killing by PI3K-Akt inhibitors (in words): in combination with GI20 doses of PI3K-Akt inhibitors, three breast cancer cell lines
# Method in brief: (§2)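 Cells plated at 5000–10,000/well and held 24 h at 37 °C, 5% CO2; time-zero wells TCA-fixed. Test compound from DMSO stock, seven concentrations (2–10-fold dilutions), 48 h; DMSO-matched medium control. Cold TCA fixation (10% final), 60 min, 4 °C; 0.4% SRB stain; Tris base solubilisation; A515–564 nm. Growth % = (Ti−Tz)/(C−Tz)×100; GI values from variable-slope sigmoidal fit; triplicates, ≥3 independent experiments.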
# [5] = test system: MDA-MB468 breast cancer cell line; test: SRB cytotoxicity assay, MDA-MB468; assay type: cell-based; details: Homo sapiens
# Method in brief: as §1
# [6] = test system: MDA-MB468, MDA-MB231, MCF7 and 184B5; test: SRB cytotoxicity assay, all four cell lines together; assay type: cell-based, human; details: for cytotoxicity (in words) on the four cell lines: PI3K-Akt inhibitor alone; for average GI20 values on the four cell lines: average over MDA-MB468, MDA-MB231, MCF7, 184B5
# Method in brief: as §2
smiles,measurement,setting,value
"CCN(CC)CCCC(C)Nc1ccnc2cc(Cl)ccc12 (centres unmarked) [Compound 1, Chloroquine diphosphate]",IC50,[1]; MDA-MB-231,22.5 µM
same,GI50,"[1]; MDA-MB-231, 48 h",22.5 ± 1.44 µM
same,IC50,"[2]; Homo sapiens, MCF7",38.4 µM
same,GI50,"[2]; Homo sapiens, MCF7, 48 h",38.4 ± 1.2 µM
same,IC50,"[3]; Homo sapiens, 184B5",76.1 µM
same,GI50,"[4]; Homo sapiens, read-out: GI50 on the cancer cell lines (range)",22.5 to 38.4 µM
same,IC50,[5]; MDA-MB-468,28.6 µM
same,GI50,"[5]; MDA-MB-468, 48 h",28.6 ± 1.25 µM
"CCCCNc1ccnc2cc(Cl)ccc12 [Compound 2, Butyl-(7-chloro-quinolin-4-yl)-amine]",killing of 184B5 non-cancer cells (in words),[3],effectively killed
same,sensitization of cell killing by PI3K-Akt inhibitors (in words),[4],generally not effective sensitizers
"CCCCNc1ccnc2cc(F)ccc12 [Compound 3, Butyl-(7-fluoro-quinolin-4-yl)-amine]",killing of 184B5 non-cancer cells (in words),[3],effectively killed
same,sensitization of cell killing by PI3K-Akt inhibitors (in words),[4],generally not effective sensitizers
"CN(C)CCNc1ccnc2cc(Cl)ccc12 [Compound 4, N′-(7-Chloro-quinolin-4-yl)-N,N-dimethyl-ethane-1,2-diamine]",sensitization of cell killing by PI3K-Akt inhibitors (in words),[4],substantial enhancement of cell killing
"CN(C)CCNc1ccnc2cc(F)ccc12 [Compound 5, N′-(7-Fluoro-quinolin-4-yl)-N,N-dimethyl-ethane-1,2-diamine]",sensitization of cell killing by PI3K-Akt inhibitors (in words),[4],substantial enhancement of cell killing
"COc1ccc2c(NCCN(C)C)ccnc2c1 [Compound 6, N′-(7-Methoxy-quinolin-4-yl)-N,N-dimethyl-ethane-1,2-diamine]",sensitization of cell killing by PI3K-Akt inhibitors (in words),[4],not very effective
"CC[n+]1c(C=CN(C)c2ccccc2)n(-c2ccccc2)c2ccc(-c3nc4ccccc4s3)cc21.[I-] [Compound 7, 6-Benzothiazol-2-yl-1-ethyl-2-[2-(methyl-phenyl-amino)-vinyl]-3-phenyl-3H-benzoimidazol-1-ium Iodide]",cytotoxicity (in words) on the four cell lines,[6],the most cytotoxic
same,average GI20 values on the four cell lines,[6],0.04 µM
"O=c1[nH]c2ccccc2n1C1CCN(Cc2ccc(-c3nc4cc5nc[nH]c5cc4nc3-c3ccccc3)cc2)CC1 [Compound 8, 1-{1-[4-(7-Phenyl-1H-imidazo[4,5-g]quinoxalin-6-yl)-benzyl]-piperidin-4-yl}-1,3-dihydro-benzoimidazol-2-one]",cell killing (in words) of MCF7,"[2]; PI3K-Akt inhibitor alone, not other cells examined",killed MCF7 cells effectively
"CCN(CC)CCCCN1c2ccccc2OC2C=CC(Cl)=CC21.Cl (centres unmarked) [Compound 9, [4-(2-chloro-4a,10a-dihydro-phenoxazin-10-yl)-butyl]-diethyl-amine hydrochloride]",cytotoxicity (in words) on the four cell lines,[6],only week cytotoxicity
"O=c1cc(N2CCOCC2)oc2c(-c3ccccc3)cccc12 [Compound 10, 2-Morpholin-4-yl-8-phenyl-chromen-4-one]",average GI20 values on the four cell lines,[6],0.52 µM
